In test [1] the target is T1, Histone-lysine N-methyltransferase EZH2 (Homo sapiens, UniProt Q15910). Description: Inhibition of EZH2-mediated proliferation of human […] cells after 6 days by chemiluminescence analysis. In kind it is cell-based.
For test [2], the target named is Protein arginine N-methyltransferase 3 (Homo sapiens, UniProt O60678). Description: Inhibition of PRMT3 using histone H3 as substrate preincubated for 10 mins followed by addition of [3H]SAM and incubated for 60 mins. The gist of the method:
(§1)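 Panel of methyltransferases tested for selectivity. […] Values are the mean of at least two independent replicates.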

The target in test [3] is T1, Histone-lysine N-methyltransferase EZH2. Description: Inhibition of EZH2-mediated proliferation of human PC3 cells after 6 days by chemiluminescence analysis. In kind it is cell-based. Particulars: PC-3.
Test [4] addresses EZH2/SUZ12/EED/RBBP7/RBBP4. The experiment in a line: Inhibition of PRC2 complex of FLAG-EZH2, EED, SUZ12, AEBP2 and RbAp48 using histone H3 peptide (21 to 44) as substrate and [3H]SAM after 1 hr. In kind it is protein-complex assay.
For test [5], the target named is T1, Histone-lysine N-methyltransferase EZH2. The experiment in a line: Inhibition of EZH2-mediated nuclear H3K27 methylation in human HCC1806 cells at >1000 nM after 72 hrs by immunofluorescence analysis. It counts as cell-based. The method in brief: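 HCC1806 breast cancer cells were exposed to compound for 72 h. Nuclear H3K27me3 was quantified by an immunofluorescence imaging assay and normalized to total H3. […] Values are the mean of at least three independent replicates.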

Test [6] has as its target T2, Histone-lysine N-methyltransferase SUV39H1 (Homo sapiens, UniProt O43463).
T2 sequence (O43463 whole entry): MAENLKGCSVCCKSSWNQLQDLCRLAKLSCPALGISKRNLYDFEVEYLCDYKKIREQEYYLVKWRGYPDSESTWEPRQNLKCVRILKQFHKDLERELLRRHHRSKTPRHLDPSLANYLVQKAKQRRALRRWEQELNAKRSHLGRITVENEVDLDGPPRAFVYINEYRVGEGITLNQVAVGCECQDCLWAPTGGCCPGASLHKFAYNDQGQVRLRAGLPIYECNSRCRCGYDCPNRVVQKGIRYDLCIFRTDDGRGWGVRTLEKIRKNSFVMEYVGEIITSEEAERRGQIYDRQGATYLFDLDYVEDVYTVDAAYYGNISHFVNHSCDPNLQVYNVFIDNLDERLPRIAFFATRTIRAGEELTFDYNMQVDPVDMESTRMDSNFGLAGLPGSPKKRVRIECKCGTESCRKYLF
The experiment in a line: Inhibition of SUV39H1 using histone H3 as substrate preincubated for 10 mins followed by addition of [3H]SAM and incubated for 60 mins. The method in brief:
as §1

Test [7] addresses T3, Histone-lysine N-methyltransferase SETD7 (Homo sapiens, UniProt Q8WTS6).
T3 sequence (Q8WTS6 whole entry): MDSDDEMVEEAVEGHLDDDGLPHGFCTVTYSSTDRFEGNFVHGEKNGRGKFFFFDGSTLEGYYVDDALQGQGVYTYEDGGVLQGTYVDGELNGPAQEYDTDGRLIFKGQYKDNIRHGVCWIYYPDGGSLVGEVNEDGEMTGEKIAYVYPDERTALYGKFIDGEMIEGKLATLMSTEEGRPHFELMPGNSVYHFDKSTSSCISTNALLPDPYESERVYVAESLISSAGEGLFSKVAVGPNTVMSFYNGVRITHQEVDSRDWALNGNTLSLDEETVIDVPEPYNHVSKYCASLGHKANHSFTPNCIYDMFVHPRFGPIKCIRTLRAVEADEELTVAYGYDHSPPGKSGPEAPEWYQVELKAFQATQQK
The experiment in a line: Inhibition of SET7 using histone H3 as substrate preincubated for 10 mins followed by addition of [3H]SAM and incubated for 60 mins. The gist of the method:
as §1

The target in test [8] is T4, Histone-lysine N-methyltransferase SETMAR (Homo sapiens, UniProt Q53H47).
T4 sequence (Q53H47 whole entry): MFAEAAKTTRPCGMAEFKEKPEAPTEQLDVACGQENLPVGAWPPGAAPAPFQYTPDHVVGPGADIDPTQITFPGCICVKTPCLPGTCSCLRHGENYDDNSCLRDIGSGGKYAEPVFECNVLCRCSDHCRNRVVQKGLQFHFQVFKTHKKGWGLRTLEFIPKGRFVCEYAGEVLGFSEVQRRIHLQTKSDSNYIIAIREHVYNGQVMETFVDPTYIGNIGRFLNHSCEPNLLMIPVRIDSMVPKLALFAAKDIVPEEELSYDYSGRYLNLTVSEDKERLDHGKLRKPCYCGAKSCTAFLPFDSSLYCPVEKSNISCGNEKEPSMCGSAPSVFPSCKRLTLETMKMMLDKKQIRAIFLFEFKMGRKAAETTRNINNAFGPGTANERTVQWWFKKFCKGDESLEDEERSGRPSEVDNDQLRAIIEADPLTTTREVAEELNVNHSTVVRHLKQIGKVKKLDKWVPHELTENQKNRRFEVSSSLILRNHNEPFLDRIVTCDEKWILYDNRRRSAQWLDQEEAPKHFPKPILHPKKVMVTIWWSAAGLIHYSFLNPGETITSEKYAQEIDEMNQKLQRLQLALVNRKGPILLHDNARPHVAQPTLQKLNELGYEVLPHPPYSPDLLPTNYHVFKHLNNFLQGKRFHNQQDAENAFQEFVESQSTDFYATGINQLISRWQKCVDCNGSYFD
The experiment in a line: Inhibition of SETMAR using histone H3 as substrate preincubated for 10 mins followed by addition of [3H]SAM and incubated for 60 mins. The gist of the method: as §1

The target of test [9] is T1, Histone-lysine N-methyltransferase EZH2. The experiment in a line: Inhibition of EZH2-mediated proliferation of human ZR-75-1 cells after 6 days by chemiluminescence analysis. It counts as cell-based.
Test [10] addresses Histone-lysine N-methyltransferase, H3 lysine-79 specific (Homo sapiens, UniProt Q8TEK3). Description: Inhibition of DOT1L using core histone as substrate preincubated for 10 mins followed by addition of [3H]SAM and incubated for 60 mins. The gist of the method: as §1
Test [11] deals with T1, Histone-lysine N-methyltransferase EZH2. Description: Inhibition of EZH2-mediated proliferation of human SKBR3 cells after 6 days by chemiluminescence analysis. It counts as cell-based. Particulars: SK-BR-3.
Test [12] shares this target. The experiment in a line: Inhibition of EZH2-mediated proliferation of human DU145 cells after 6 days by chemiluminescence analysis. In kind it is cell-based. Particulars: DU-145.
For test [13], the target named is Histone-lysine N-methyltransferase 2B (Homo sapiens, UniProt Q9UMN6). The experiment in a line: Inhibition of MLL4 using core histone as substrate preincubated for 10 mins followed by addition of [3H]SAM and incubated for 60 mins. The gist of the method: as §1
For test [14], the target named is Histone-lysine N-methyltransferase 2A (Homo sapiens, UniProt Q03164). Description: Inhibition of MLL1 using core histone as substrate preincubated for 10 mins followed by addition of [3H]SAM and incubated for 60 mins. The gist of the method: as §1
In test [15] the target is Histone-lysine N-methyltransferase 2C (Homo sapiens, UniProt Q8NEZ4). The experiment in a line: Inhibition of MLL3 using core histone as substrate preincubated for 10 mins followed by addition of [3H]SAM and incubated for 60 mins. The method in brief:
as §1

In test [16] the target is Histone-lysine N-methyltransferase 2D (Homo sapiens, UniProt O14686). Description: Inhibition of MLL2 using core histone as substrate preincubated for 10 mins followed by addition of [3H]SAM and incubated for 60 mins. The gist of the method: as §1

Results on three molecules are retold here after ChEMBL document CHEMBL2202955, “Identification of Potent, Selective, Cell-Active Inhibitors of the Histone Lysine Methyltransferase EZH2” (ACS Med Chem Lett, 2012).

Activity calls are given as the source filed them. The calls are words filed in the database; no cut-off is given here. Bounds are passed on as bounds.

Histone-lysine N-methyltransferase, H3 lysine-79 specific, sequence (Q8TEK3 whole entry): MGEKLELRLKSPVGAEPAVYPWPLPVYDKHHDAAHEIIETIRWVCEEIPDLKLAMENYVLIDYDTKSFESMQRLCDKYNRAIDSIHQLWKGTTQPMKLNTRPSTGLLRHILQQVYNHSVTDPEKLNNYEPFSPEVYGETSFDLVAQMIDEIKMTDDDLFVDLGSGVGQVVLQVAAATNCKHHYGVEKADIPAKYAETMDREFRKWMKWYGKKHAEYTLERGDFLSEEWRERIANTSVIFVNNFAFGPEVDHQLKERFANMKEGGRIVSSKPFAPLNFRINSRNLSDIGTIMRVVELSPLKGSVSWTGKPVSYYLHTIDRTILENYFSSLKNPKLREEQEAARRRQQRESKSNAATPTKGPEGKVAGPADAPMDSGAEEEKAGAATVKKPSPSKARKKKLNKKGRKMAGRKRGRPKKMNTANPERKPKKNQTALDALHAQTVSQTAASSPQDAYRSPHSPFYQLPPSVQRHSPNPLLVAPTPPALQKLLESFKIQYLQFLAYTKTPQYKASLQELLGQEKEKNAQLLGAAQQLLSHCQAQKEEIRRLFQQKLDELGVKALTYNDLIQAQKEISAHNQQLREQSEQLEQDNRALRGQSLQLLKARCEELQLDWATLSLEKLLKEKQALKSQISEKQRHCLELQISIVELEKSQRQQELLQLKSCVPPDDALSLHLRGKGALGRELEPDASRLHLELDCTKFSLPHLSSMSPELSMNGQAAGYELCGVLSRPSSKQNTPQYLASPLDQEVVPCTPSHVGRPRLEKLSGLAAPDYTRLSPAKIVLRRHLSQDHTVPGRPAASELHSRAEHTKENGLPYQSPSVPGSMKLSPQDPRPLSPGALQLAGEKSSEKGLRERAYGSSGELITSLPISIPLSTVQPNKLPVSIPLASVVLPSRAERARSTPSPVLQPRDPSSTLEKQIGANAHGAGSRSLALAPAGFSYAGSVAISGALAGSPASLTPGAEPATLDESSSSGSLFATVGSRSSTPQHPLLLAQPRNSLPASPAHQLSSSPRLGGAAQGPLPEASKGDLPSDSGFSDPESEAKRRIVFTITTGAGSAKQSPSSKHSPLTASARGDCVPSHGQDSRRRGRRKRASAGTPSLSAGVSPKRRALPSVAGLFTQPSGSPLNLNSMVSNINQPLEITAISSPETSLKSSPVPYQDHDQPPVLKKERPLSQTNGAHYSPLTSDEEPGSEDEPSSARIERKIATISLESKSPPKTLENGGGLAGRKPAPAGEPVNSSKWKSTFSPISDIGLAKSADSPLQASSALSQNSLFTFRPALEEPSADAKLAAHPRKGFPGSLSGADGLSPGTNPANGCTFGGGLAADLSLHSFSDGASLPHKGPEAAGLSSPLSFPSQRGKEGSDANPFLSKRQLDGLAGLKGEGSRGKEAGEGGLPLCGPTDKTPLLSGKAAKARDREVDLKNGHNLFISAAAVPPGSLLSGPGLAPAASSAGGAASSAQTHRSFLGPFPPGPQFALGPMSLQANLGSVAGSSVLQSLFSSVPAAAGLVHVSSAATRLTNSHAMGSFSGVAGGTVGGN
Protein arginine N-methyltransferase 3, sequence (O60678 whole entry): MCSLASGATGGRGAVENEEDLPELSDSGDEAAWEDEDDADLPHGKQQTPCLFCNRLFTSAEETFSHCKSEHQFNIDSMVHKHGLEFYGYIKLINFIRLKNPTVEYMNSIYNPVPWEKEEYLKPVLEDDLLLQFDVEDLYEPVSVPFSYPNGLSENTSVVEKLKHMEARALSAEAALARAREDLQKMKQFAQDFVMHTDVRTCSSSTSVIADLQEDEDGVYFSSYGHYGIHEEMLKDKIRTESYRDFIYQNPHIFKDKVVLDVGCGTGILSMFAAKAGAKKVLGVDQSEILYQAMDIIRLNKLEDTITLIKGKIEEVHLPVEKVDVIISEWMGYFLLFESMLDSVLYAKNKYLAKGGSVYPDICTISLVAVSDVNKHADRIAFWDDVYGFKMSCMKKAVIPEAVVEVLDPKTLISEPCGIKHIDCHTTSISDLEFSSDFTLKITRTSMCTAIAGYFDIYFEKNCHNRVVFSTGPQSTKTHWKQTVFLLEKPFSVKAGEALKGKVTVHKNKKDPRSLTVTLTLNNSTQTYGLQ
T1 sequence (Q15910 whole entry, looked up): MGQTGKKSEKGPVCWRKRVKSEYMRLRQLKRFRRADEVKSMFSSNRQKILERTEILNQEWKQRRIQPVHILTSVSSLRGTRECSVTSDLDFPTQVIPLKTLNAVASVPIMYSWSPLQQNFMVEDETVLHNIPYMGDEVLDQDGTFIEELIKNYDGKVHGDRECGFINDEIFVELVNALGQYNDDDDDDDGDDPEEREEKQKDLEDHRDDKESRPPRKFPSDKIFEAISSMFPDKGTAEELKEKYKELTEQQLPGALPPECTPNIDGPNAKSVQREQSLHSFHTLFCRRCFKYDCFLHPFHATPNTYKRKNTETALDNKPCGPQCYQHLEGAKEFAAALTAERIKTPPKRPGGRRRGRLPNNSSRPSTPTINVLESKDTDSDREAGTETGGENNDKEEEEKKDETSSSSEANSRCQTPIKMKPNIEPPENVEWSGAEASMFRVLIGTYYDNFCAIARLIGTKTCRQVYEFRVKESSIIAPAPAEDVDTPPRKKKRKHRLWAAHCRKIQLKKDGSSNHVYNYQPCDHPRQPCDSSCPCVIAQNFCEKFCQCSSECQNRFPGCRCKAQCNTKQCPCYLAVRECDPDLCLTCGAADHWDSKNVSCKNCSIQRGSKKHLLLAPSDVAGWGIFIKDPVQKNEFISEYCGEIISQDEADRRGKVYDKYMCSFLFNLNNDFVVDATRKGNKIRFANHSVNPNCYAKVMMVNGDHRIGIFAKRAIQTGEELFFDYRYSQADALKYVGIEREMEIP

Turning to `Cc1cc(C)c(CNC(=O)c2cc(-c3ccc(N4CCN(C)CC4)nc3)cc3c2cnn3C(C)C)c(=O)[nH]1`, the inhibition entry in [1], in [3], in test [9], in test [11] and in test [12] was “Active” in each case. Moreover, the IC50 (in general, the midpoint of a concentration-inhibition curve) is greater than 100 µM in test [2]; 0.02 µM in test [4]; greater than 100 µM in [6]; 214 µM in test [7]; greater than 100 µM in test [8]; greater than 100 µM in test [10]. Also, the inhibition (commonly the relative decrease from the control value, in per cent) in test [5] was greater than 90%.

As for `CCCc1cc(C)[nH]c(=O)c1CNC(=O)c1cc(-c2ccnc(N3CCN(C)CC3)c2)cc2c1cnn2C(C)C`, the IC50 was 74 µM in [2]; greater than 100 µM in test [13]; 0.004 µM in test [4]; greater than 100 µM in [6]; 63 µM in [7]; greater than 100 µM in test [14]. Also, the half-maximal inhibitory concentration (IC50) in test [8], in test [15], in [10] and in test [16] was greater than 100 µM each time.

`CCCc1cc(C)[nH]c(=O)c1CNC(=O)c1cc(-c2ccc(N3CCN(C)CC3)nc2)cc2c1cnn2C(C)C`: the IC50 in test [2] is 54 µM; in [4], 0.004 µM; in test [6] it was greater than 100 µM; in test [7], 49 µM; in test [8], greater than 100 µM; in [10], greater than 100 µM.
